Published values collected from several papers.
Each line is one published result; the experiments were not run side by side.
Cell line: K562
Effect on: cell growth or viability

SMILES | test | conditions | IC50 [nM]
CCCCCC/C=C1\CC2C=CC=CC1C2C1CCCCC1=O (centres unmarked) | flow cytometry | – | 17
COc1ccc(/C=C\c2cc(OC)c(OC)c(OC)c2)cc1O | – | – | 5
CCCON(Cc1ccc(C(=O)NO)cc1)C(=O)Nc1ccccc1 | ATP luminescence | 72 h | 1770
CC(=O)O[C@H](C)C(=O)CCCCCCC(=O)Nc1ccccc1 | thymidine uptake | – | > 100000
COc1cc(Nc2nccc(-c3cnn4nc(OC)ccc34)n2)cc(C(F)(F)F)c1 | ATP luminescence | – | 260
CCCON(Cc1ccc(C(=O)NO)cc1)C(=O)Nc1ccc(N(C)C)cc1 | ATP luminescence | 72 h | 7680
CC(C)[C@H](N)C(=O)N1CCC[C@H]1B(O)O | ATP luminescence | 48 h | > 60000
O=C1CCCCC1C1C2C=CC=CC1/C(=C/Cc1ccccc1)C2 (centres unmarked) | flow cytometry | – | 38
CN1c2ccccc2C(=O)N2[C@H](C(=O)Nc3ccc(/C=C/C(=O)NO)cc3)Cc3c([nH]c4ccccc34)[C@@H]12 | – | – | 1000
O=C1NC(=NCc2cccs2)S/C1=C\c1ccc2ncccc2c1 | – | – | > 10000
N#CCCCC1=CC2C=CC=CC1C2C1CCCCC1=O (centres unmarked) | flow cytometry | – | 31
COC(=O)Nc1nc2ccc(Oc3ccc(NC(=O)Nc4cc(C(F)(F)F)ccc4F)cc3)cc2s1 | XTT | 72 h | 81
O=C1CCCCC1C1C2C=CC=CC1C(CCN1C(=O)c3ccccc3C1=O)=C2 (centres unmarked) | flow cytometry | – | 11
C#CCSc1nc(Sc2nnnn2-c2ccccc2)c2nnn(Cc3ccc(OC)cc3)c2n1 | MTS | 6 days | 7240
Cc1cc(NCCCCCCCNc2cc(C)nc3cc(N)ccc23)c2ccc(N)cc2n1 | XTT | 96 h | 13000
CCCCC1=CC2C=CC=CC1C2C1CCCCC1=O (centres unmarked) | flow cytometry | – | 29
Cc1c(O)c(=O)ccn1CCO | MTT | 72 h | ≥ 100000
